From paper PMC6690926 (International Journal of Nanomedicine, 2019)
*1 amine or outer side, *2 acyl side, *3 side chain or, on linkers, in order; H or OH if unused. Where a SMILES comes first, the peptide text is derived from it. Bridges are numbered along the chain shown (N, C = ends). Roman numbers before positions name the chains, in order. [ ]: non-standard residue; d: D form. Actinocin(9to1) = Cc1c2oc3c(C)ccc(C(=O)[*:1])c3nc-2c(C(=O)[*:2])c(N)c1=O; NMeV = CN[C@H](C(=O)O)C(C)C; Sar = CNCC(=O)O

Assays:
[1] = In vitro cytotoxicity of Act D; type: cell-based; details: human, Caco-2 cells
In short: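 Caco-2 cells were seeded at 1×10^4 cells/well in DMEM with 10% FBS and cultured for 24 h. They were then exposed for 5 h to the test compound at 1, 2, 3.2 and 6 µM in HBSS. WST-8 was added for 1 h and absorbance read at 450 nm. Viability is expressed as a percentage of untreated cells; mean ± SD, n=6.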

[2] = Parallel artificial membrane permeability assay; type: in vitro ADME; details: PAMPA, pH 6.8
In short: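 PAMPA: donor wells held test formulation diluted in PBS pH 6.8 to 200 µg/mL drug equivalent; receiver wells held PBS pH 6.8. Plates were incubated 5 h at room temperature. Donor and receiver concentrations were measured by HPLC at 254 nm (C18; water pH 3.5/acetonitrile 80:20, 1 mL/min). Effective permeability was calculated with filter area 0.288 cm2, donor volume 0.2 mL and receiver volume 0.3 mL, using equilibrium concentration.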

[3] = In vitro permeability across a Caco-2 cell monolayer; type: in vitro ADME; details: human
[4] = In vivo pharmacokinetic study in rats; details: Sprague-Dawley, rat, plasma, 25 mg/kg
In short: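 Male Sprague-Dawley rats (6–7 weeks, 200–250 g) received the test formulation orally in water at 25 mg/kg drug equivalent. The IV reference was 5 mg/kg aqueous drug by tail vein. Retro-orbital blood was taken into heparin plus 3.8% sodium citrate, spun at 2,500×g for 15 min at 4 °C, and plasma stored at −70 °C. Plasma was assayed by LC/MS (C18, ESI positive, m/z 428; DAMPA internal standard). Non-compartmental analysis; n=4, mean ± SD.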

Papp at 5 h, 200 µg/mL [2] [×10⁻⁶ cm/s]	Papp at 5 h, 100 µg/mL [3] [×10⁻⁶ cm/s]	bioavailability ([4]; oral) [%]	AUC(0-inf) ([4]; po) [ng·h/mL]	AUC(0-t) ([4]; po) [ng·h/mL]	Cmax ([4]; po) [ng/mL]	Tmax ([4]; po) [h]	half-life ([4]; po) [h]	SMILES	viability at 5 h, 3.2 µM [1] [%]
								Cc1c2oc3c(C)ccc(C(=O)N[C@@H]4C(=O)N[C@H](C(C)C)C(=O)N5CCC[C@H]5C(=O)N(C)CC(=O)N(C)[C@@H](C(C)C)C(=O)O[C@@H]4C)c3nc-2c(C(=O)N[C@@H]2C(=O)N[C@H](C(C)C)C(=O)N3CCC[C@H]3C(=O)N(C)CC(=O)N(C)[C@@H](C(C)C)C(=O)O[C@@H]2C)c(N)c1=O [Act D, actinomycin D] (I: T[dV]P[Sar][NMeV] / II: T[dV]P[Sar][NMeV]; ester I:1-I:C, II:1-II:C; linker I:N-II:N via Actinocin(9to1))	105 ± 6.81
0.29 ± 0.08	1.78 ± 0.118	5.02 ± 0.57	2770 ± 210	2350 ± 270	1280 ± 170	0.63 ± 0.25	2.5 ± 0.45	Nc1nc2[nH]cc(CCc3ccc(C(=O)N[C@@H](CCC(=O)O)C(=O)O)cc3)c2c(=O)[nH]1 [PMX, N-[4-[2-(2-amino-3,4-dihydro-4-oxo-7H-pyrrolo[2,3-d]pyrimidin-5-yl)-ethyl]-benzoyl]-L-glutamic acid]	
